# Assay outcomes: PubChem BioAssay, Johns Hopkins Ion Channel Center
# Only some compounds are listed: those with a hit (about 2.3% of all), similar ones and a draw of the others.
# TRPC6 inhibitor = inhibitors of mouse TRPC6 channel | HEK293-TRPC6, membrane potential dye, ACh-evoked depolarization; active compounds read low | B-score at 10 µM | 310,000 tested, 1.1% active;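 active = B-score under library mean minus 3 SD, initial fluorescence not abnormally high, positive integrated signal ratio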;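 also: B-score derived from integrated fluorescence ratio over the kinetic read; more negative B-score means stronger inhibition of depolarization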
# TRPC4 potent = allosterically enhances the mouse TRPC4 cation channel | 310,000 tested, 0.42% active | HEK293 TRPC4beta/mu-opioid, DAMGO EC20, Fluo-4 Ca2+ flux; active compounds read high | B-score at 10 µM | AID 2227;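 active = B-score of calcium response area above 5 SD of library B-scores, with initial fluorescence ratio within 5 SD of library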
# TRPC6 activator = activates the mouse TRPC6 cation channel; Q61143; 310,000 tested, 0.13% active; B-score at 10 µM; HEK293-TRPC6 membrane potential dye fluorescence; active compounds read high;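 active = B-score of the integrated fluorescence ratio above library mean plus 3 SD, and starting fluorescence ratio within library mean plus 5 SD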;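 also: higher score means more depolarization so channel activation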
# TRPC4 act = TRPC4 (mouse) channel activation; B-score at 10 µM; HEK293 TRPC4beta/mu-opioid, Fluo4 calcium fluorescence; active compounds read high; AID 2237; 310,000 tested, 0.49% active;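 active = B-score above 5 SD of library B-scores, and initial fluorescence ratio not above library mean plus 5 SD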;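 also: positive B-score marks a calcium rise read as TRPC4 activation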
#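 system = HEK293 cells stably co-expressing mouse TRPC4beta and mu-opioid receptor | schedule = Fluo4 dye loading 45 min at room temperature, 110 s recording | measure = B-scored integrated calcium fluorescence ratio | signal = Fluo4 calcium-sensitive dye fluorescence, kinetic, 1 Hz baseline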
# TRPC4 block = inhibitors of mouse TRPC4 channel; Q9QUQ5; HEK293 TRPC4beta/mu-opioid, DAMGO-evoked Fluo4 calcium flux; active compounds read low; B-score at 10 µM; 300,000 tested, 0.39% active; AID 2247;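 active = B-score over 3 SD under the library average, no early fluorescence shift, positive overall ratio signal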
#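 test system = HEK293 cells with stable TRPC4beta plus mu-opioid receptor expression | detection = Fluo4 Ca2+ flux fluorescence | read-out = integrated fluorescence ratio relative to baseline, converted to per-well B score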
# HEK293 MPD ctr = counter-screen for TRPC6 modulators: effect in parental HEK293 cells | AID 488924 | membrane potential dye fluorescence | membrane potential signal change, % at 10 µM | shares compounds with TRPC6 inhibitor | 2,400 tested, 51% active;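 active = membrane potential signal moves up or down beyond 5 SD from buffer-only wells, on both duplicate plates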
# HEK293 MPD ctr 2 = second counter-screen for TRPC6 modulators: effect in parental HEK293 cells; inhibition, % at 10 µM; membrane potential dye fluorescence; after compound, maximal acetylcholine stimulation; shares compounds with TRPC6 inhibitor; 2,400 tested, 14% active;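 active = membrane potential signal drops by more than 5 SD from the mean control signal, in both duplicate plates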
# TRPC4 ctr mod = selectivity of TRPC6 modulators against mouse TRPC4 | percent change from control (negative = decrease, positive = increase), % at 10 µM | shares compounds with TRPC6 inhibitor | HEK293 TRPC4/mu-opioid, membrane potential fluorescence | 2,400 tested, 69% active;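 active = membrane potential signal moved up or down beyond 5 SD of buffer control wells, in both duplicate plates, actives on both sides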
# TRPC4 ctr inh 2 = second check of whether TRPC6 modulators also affect mouse TRPC4 | shares compounds with TRPC6 inhibitor | AID 488928 | HEK293 TRPC4/mu-opioid, membrane potential dye fluorescence; stimulated with maximal-effect DAMGO | inhibition, % at 10 µM | 2,400 tested, 55% active;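 active = drop in membrane potential signal beyond 5 SD of the control wells in both duplicate plates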;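 also: TRPC4 counter screen for TRPC6 hits run under conditions tuned for TRPC6 not TRPC4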
# TRPC6 block conf = mouse TRPC6 inhibitor confirmation. 3,300 tested, 43% active. AID 488960. HEK293-TRPC6, membrane potential dye, ACh-evoked depolarization. inhibition, % at 10 µM. shares compounds with TRPC6 inhibitor;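 active = fluorescence ratio falls more than 5 SD below the full-stimulation control mean, in both duplicate runs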;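 also: integrated fluorescence ratio of peak minus minimum over baseline after agonist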
# TRPC6 act confirm = confirmation of mouse TRPC6 activators. 2,800 tested, 11% active. activation, % at 10 µM. HEK293-TRPC6 membrane potential dye fluorescence, FDSS. shares compounds with TRPC6 inhibitor. AID 488961;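 active = ratio signal rise beyond 5 SD above unstimulated control wells' mean, seen in both duplicate runs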
# Hits are given with their value; 0 = inactive; - = not tested or not shown.
SMILES,TRPC6 inhibitor,TRPC4 potent,TRPC6 activator,TRPC4 act,TRPC4 block,HEK293 MPD ctr,HEK293 MPD ctr 2,TRPC4 ctr mod,TRPC4 ctr inh 2,TRPC6 block conf,TRPC6 act confirm
COc1ccc(N(C(=O)c2snc(C(N)=O)c2N)C(C(=O)NCc2ccc(F)cc2)c2ccc(C)o2)c(OC)c1 (stereo not given),0,0,0,0,0,-,-,-,-,-,-
c1cncc(-c2nc(NCCCn3ccnc3)c3ccccc3n2)c1,0,0,0,0,0,-,-,-,-,-,-
OC(CNCc1ccccc1)(c1ccc(F)cc1)c1ccc(F)cc1,-5.3,0,0,0,0,160%,0,36%,56%,0,-
COCCSc1nc(N)c2c3c(sc2n1)CN(C)CC3,-9.4,0,0,0,0,-148%,0,-29%,30%,0,0
CC1CCN(C(=O)CSc2nnc(CNC(=O)c3ccc(S(=O)(=O)N(C)C)cc3)o2)CC1,0,0,0,0,0,-,-,-,-,-,-
COc1ccc(C(C)=O)cc1Cn1c(=O)cc(C)[nH]c1=O,0,0,0,0,0,-,-,-,-,-,-
O=C1S/C(=C/c2ccc(N3CCOCC3)o2)C(=O)N1Cc1c(F)cccc1Cl,0,0,16.8,0,0,0,0,100.0%,0,0,0
CCN1CCN(c2nc3c(c(=O)n(C)c(=O)n3C)n2CCSc2nccc(C)n2)CC1,-12,0,0,0,0,-284%,118%,-46%,72%,78%,0
CCOc1ccccc1C(=O)NC1CC2CCCC(C1)N2Cc1ccc(C)cc1 (stereo not given),0,0,0,0,0,-,-,-,-,-,-
COc1cc(C(=O)Nc2ccc3c(c2)N(C(=O)CCN(C)C)c2ccccc2CC3)cc(OC)c1OC,-8.8,0,0,0,0,0,0,0,0,58%,0
CN(CCC(=O)c1ccccc1)CCC(=O)c1ccccc1,-5.3,0,0,0,0,0,0,10%,0,0,-
CN(C)CCNc1ccc(-c2nn(C)c(=O)c3ccccc23)cc1[N+](=O)[O-],-5.2,0,0,0,0,-134%,0,-32%,78%,72%,0
Cc1ccc(C[n+]2cc(-c3ccc(Cl)cc3)n3c2CCC3)cc1,-5.6,0,0,0,-7,-96%,0,-18%,30%,0,0
COc1ccc(CCN(C)C2CCCN(C(=O)Cn3cnnn3)C2)cc1OC (stereo not given),0,0,0,0,0,-,-,-,-,-,-
Cn1c(=O)c2c(ncn2CC(=O)Nc2nccs2)n(C)c1=O,0,0,0,0,0,-,-,-,-,-,-
Nc1ccccc1Nc1nc2ccccc2[nH]1,-5.47,0,0,0,0,340.0%,0,87.5%,0,0,-
Cc1cccc(-c2nsc(SCC(=O)Nc3nccs3)n2)c1,-5.7,0,0,0,0,0,0,0,0,0,0
CCCCOc1ccc(C(=O)OC2CC(C)N(C)CC2C)cc1 (stereo not given),0,0,15,0,0,253%,0,50%,48%,0,120%
COc1ccc(Cn2c(=S)[nH]c3ccccc3c2=O)cc1,0,0,0,0,0,-,-,-,-,-,-
O=c1c2ccccc2n(CC(O)CN2CCCCC2)c2ccccc12 (stereo not given),-5.16,0,0,0,0,-104.5%,0,-16.0%,49.0%,0,0
Cc1ccc(-c2c[n+](CC(=O)Nc3c(C)cccc3C)c3n2CCC3)cc1,0,0,0,0,0,-,-,-,-,-,-
COc1cccc2sc(N(CCN(C)C)C(=O)c3ccc(S(=O)(=O)N4CCCC4)cc3)nc12,0,0,0,0,0,-,-,-,-,-,-
Cc1cc(N2CCOCC2)c2c(N)cc(C)c(C)c2n1,-11,0,0,0,0,-357%,87%,-54%,54%,58%,0
Cc1ccc2nc3c(cc(S(=O)(=O)c4ccccc4)c(=N)n3Cc3ccco3)c(=O)n2c1,-5.5,0,0,0,0,0,0,0,0,0,0
CS(=O)(=O)c1ccccc1-c1nnc(NC(=O)c2ccc(S(=O)(=O)N3CCCC3)cc2)o1,0,0,0,0,0,-,-,-,-,-,-
SMILES,TRPC6 inhibitor,TRPC4 potent,TRPC6 activator,TRPC4 act,TRPC4 block,HEK293 MPD ctr,HEK293 MPD ctr 2,TRPC4 ctr mod,TRPC4 ctr inh 2,TRPC6 block conf,TRPC6 act confirm
CCOC(=O)c1c(NC(=O)COC)sc(C)c1C,0,0,0,0,0,-,-,-,-,-,-
COc1ccc(CC(=O)Nc2cc(Cl)ccc2C(=O)O)cc1,0,0,0,0,0,-,-,-,-,-,-
CC(C)CCNC(=O)C(=O)Nc1ccc2c(c1)N(S(=O)(=O)c1cccs1)CCC2,0,0,0,0,0,-,-,-,-,-,-
O=C(CN1CCCC1)N1c2ccccc2Sc2ccc(Cl)cc21,-5.5,0,0,0,0,96.0%,0,14.0%,47.0%,59.5%,-
COCCSc1nc2sc3c(c2c(=O)n1-c1ccccc1)CCN(C)C3,-7.5,0,0,0,0,-108%,0,-22%,0,0,0
Cc1ccc([N+](=O)[O-])c(OCCN2CCCCCC2)c1,0,0,0,0,0,-,-,-,-,-,-
CCCn1c2ccccc2c2cnn(CC(=O)N3CCN(C4CCCCC4)CC3)c(=O)c21,0,0,15,0,0,318%,0,56%,0,0,106%
